Assay results reported in ChEMBL document CHEMBL1146459, “Production of biologically active taxoids by a callus culture of Taxus cuspidata” (2004).

Experiments:
[1] = Reversal of multidrug resistance in human 2780AD cells assessed as [3H]vincristine accumulation at 1 ug/mL after 2 hrs relative to control; format: functional, A2780 ADR
Procedure, shortened: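 Multidrug-resistant human ovarian cancer 2780AD cells were exposed to taxoids at 0.1, 1 or 10 µg/mL. Radiolabelled vincristine accumulated in the cells was measured as dpm/well, using means of triplicate determinations. Results are expressed as % of vincristine accumulated relative to the control experiment. They were also scored on a seven-level index according to the range of relative accumulation.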

[2] = Reversal of multidrug resistance in human 2780AD cells assessed as [3H]vincristine accumulation at 1 ug/mL after 2 hrs relative to verapamil; format: functional, A2780 ADR
[3] = Growth inhibition of human HBC4 cells after 48 hrs by SRB assay; format: functional; conditions: HBC4, 48 h
[4] = Growth inhibition of human HBC5 cells after 48 hrs by SRB assay; format: functional; conditions: HBC5, 48 h
MCF7 = assay: Growth inhibition of human MCF7 cells after 48 hrs by SRB assay; format: functional; conditions: MCF7, 48 h
MDA-MB-231 = assay: Growth inhibition of human MDA-MB-231 cells after 48 hrs by SRB assay; format: functional; conditions: MDA-MB-231, 48 h
U-251 = assay: Growth inhibition of human U251 cells after 48 hrs by SRB assay; format: functional; conditions: U-251, 48 h
SNB-75 = assay: Growth inhibition of human SNB75 cells after 48 hrs by SRB assay; format: functional; conditions: SNB-75, 48 h
SNB-78 = assay: Growth inhibition of human SNB78 cells after 48 hrs by SRB assay; format: functional; conditions: SNB-78, 48 h
HCT-15 = assay: Growth inhibition of human HCT15 cells after 48 hrs by SRB assay; format: functional; conditions: HCT-15, 48 h
HCT-116 = assay: Growth inhibition of human HCT116 cells after 48 hrs by SRB assay; format: functional; conditions: HCT-116, 48 h
NCI-H23 = assay: Growth inhibition of human NCI-H23 cells after 48 hrs by SRB assay; format: functional; conditions: NCI-H23, 48 h
NCI-H226 = assay: Growth inhibition of human NCI-H226 cells after 48 hrs by SRB assay; format: functional; conditions: NCI-H226, 48 h
NCI-H522 = assay: Growth inhibition of human NCI-H522 cells after 48 hrs by SRB assay; format: functional; conditions: NCI-H522, 48 h
NCI-H460 = assay: Growth inhibition of human NCI-H460 cells after 48 hrs by SRB assay; format: functional; conditions: NCI-H460, 48 h
A549 = assay: Growth inhibition of human A549 cells after 48 hrs by SRB assay; format: functional; conditions: A549, 48 h
DMS-114 = assay: Growth inhibition of human DMS114 cells after 48 hrs by SRB assay; format: functional; conditions: DMS-114, 48 h
OVCAR-3 = assay: Growth inhibition of human OVCAR-3 cells after 48 hrs by SRB assay; format: functional; conditions: OVCAR-3, 48 h
OVCAR-4 = assay: Growth inhibition of human OVCAR4 cells after 48 hrs by SRB assay; format: functional; conditions: OVCAR-4, 48 h
MKN-28 = assay: Growth inhibition of human MKN28 cells after 48 hrs by SRB assay; format: functional; conditions: MKN-28, 48 h
MKN-74 = assay: Growth inhibition of human MKN74 cells after 48 hrs by SRB assay; format: functional; conditions: MKN-74, 48 h
[5] = read-out: LC50 (the source's name)
[6] = read-out: pLC50 (the source's name) (converted)

C=C1[C@@H](OC(C)=O)CC[C@@]2(C)C[C@H](OC(C)=O)C3=C(C)C[C@H](OC(=O)C(C)CC)[C@@H]([C@@H](OC(C)=O)[C@H]12)C3(C)C (some centres not stated)
Activity [1]: 256% | Activity [2]: 123% | GI50 ([3]; read-out: GI50): 72 µM | CC50 [3, 5]: > 100 µM | TGI ([3]; read-out: TGI): > 100 µM | GI50 ([3]; read-out: pGI50 (converted)): 72.4 µM | CC50 [3, 6]: 100 µM | TGI ([3]; read-out: pTGI (converted)): 100 µM | GI50 ([4]; read-out: GI50): 25 µM | CC50 [4, 5]: > 100 µM | TGI ([4]; read-out: TGI): > 100 µM | GI50 ([4]; read-out: pGI50 (converted)): 25.1 µM | CC50 [4, 6]: 100 µM | TGI ([4]; read-out: pTGI (converted)): 100 µM | GI50 (MCF7; read-out: GI50): 24 µM | CC50 (MCF7; [5]): > 100 µM | TGI (MCF7; read-out: TGI): 93 µM | GI50 (MCF7; read-out: pGI50 (converted)): 24 µM | CC50 (MCF7; read-out: pLC50 (converted)): > 100 µM | TGI (MCF7; read-out: pTGI (converted)): 93.3 µM | GI50 (MDA-MB-231; read-out: GI50): 18 µM | CC50 (MDA-MB-231; [5]): > 100 µM | TGI (MDA-MB-231; read-out: TGI): > 100 µM | GI50 (MDA-MB-231; read-out: pGI50 (converted)): 18.2 µM | TGI (MDA-MB-231; read-out: pTGI (converted)): 100 µM | GI50 (U-251; read-out: GI50): 36 µM | CC50 (U-251; [5]): > 100 µM | TGI (U-251; read-out: TGI): > 100 µM | GI50 (U-251; read-out: pGI50 (converted)): 36.3 µM | CC50 (U-251; [6]): 100 µM | TGI (U-251; read-out: pTGI (converted)): 100 µM | CC50 (SNB-75; [5]): > 100 µM | TGI (SNB-75; read-out: TGI): 55 µM | GI50 (SNB-75; read-out: pGI50 (converted)): 8.91 µM | CC50 (SNB-75; [6]): 100 µM | TGI (SNB-75; read-out: pTGI (converted)): 55 µM | GI50 (SNB-78; read-out: GI50): 50 µM | CC50 (SNB-78; [5]): > 100 µM | TGI (SNB-78; read-out: TGI): > 100 µM | GI50 (SNB-78; read-out: pGI50 (converted)): 50.1 µM | TGI (SNB-78; read-out: pTGI (converted)): 100 µM | GI50 (HCT-15; read-out: GI50): 32 µM | CC50 (HCT-15; [5]): > 100 µM | TGI (HCT-15; read-out: TGI): > 100 µM | GI50 (HCT-15; read-out: pGI50 (converted)): 32.4 µM | CC50 (HCT-15; read-out: pLC50 (converted)): > 100 µM | TGI (HCT-15; read-out: pTGI (converted)): 100 µM | GI50 (HCT-116; read-out: GI50): 30 µM | CC50 (HCT-116; [5]): > 100 µM | TGI (HCT-116; read-out: TGI): > 100 µM | GI50 (HCT-116; read-out: pGI50 (converted)): 30.2 µM | CC50 (HCT-116; [6]): 100 µM | TGI (HCT-116; read-out: pTGI (converted)): 100 µM | GI50 (NCI-H23; read-out: GI50): 23 µM | CC50 (NCI-H23; [5]): > 100 µM | TGI (NCI-H23; read-out: TGI): 69 µM | GI50 (NCI-H23; read-out: pGI50 (converted)): 22.9 µM | CC50 (NCI-H23; [6]): 100 µM | TGI (NCI-H23; read-out: pTGI (converted)): 69.2 µM | GI50 (NCI-H226; read-out: GI50): 32 µM | CC50 (NCI-H226; [5]): > 100 µM | TGI (NCI-H226; read-out: TGI): > 100 µM | GI50 (NCI-H226; read-out: pGI50 (converted)): 32.4 µM | CC50 (NCI-H226; [6]): 100 µM | TGI (NCI-H226; read-out: pTGI (converted)): 100 µM | GI50 (NCI-H522; read-out: GI50): 15 µM | CC50 (NCI-H522; [5]): > 100 µM | TGI (NCI-H522; read-out: TGI): 49 µM | GI50 (NCI-H522; read-out: pGI50 (converted)): 24 µM | CC50 (NCI-H522; [6]): 100 µM | TGI (NCI-H522; read-out: pTGI (converted)): 49 µM | GI50 (NCI-H460; read-out: GI50): 36 µM | CC50 (NCI-H460; [5]): > 100 µM | TGI (NCI-H460; read-out: TGI): > 100 µM | GI50 (NCI-H460; read-out: pGI50 (converted)): 35.5 µM | TGI (NCI-H460; read-out: pTGI (converted)): 100 µM | GI50 (A549; read-out: GI50): 30 µM | CC50 (A549; [5]): > 100 µM | TGI (A549; read-out: TGI): > 100 µM | GI50 (A549; read-out: pGI50 (converted)): 30.2 µM | CC50 (A549; [6]): 100 µM | TGI (A549; read-out: pTGI (converted)): 100 µM | GI50 (DMS-114; read-out: GI50): 10 µM | CC50 (DMS-114; [5]): > 100 µM | TGI (DMS-114; read-out: TGI): 57 µM | GI50 (DMS-114; read-out: pGI50 (converted)): 10 µM | CC50 (DMS-114; [6]): 100 µM | TGI (DMS-114; read-out: pTGI (converted)): 57.5 µM | GI50 (OVCAR-3; read-out: GI50): 21 µM | CC50 (OVCAR-3; [5]): > 100 µM | TGI (OVCAR-3; read-out: TGI): 99 µM | GI50 (OVCAR-3; read-out: pGI50 (converted)): 20.4 µM | CC50 (OVCAR-3; read-out: pLC50 (converted)): > 100 µM | TGI (OVCAR-3; read-out: pTGI (converted)): 100 µM | GI50 (OVCAR-4; read-out: GI50): 21 µM | CC50 (OVCAR-4; [5]): > 100 µM | TGI (OVCAR-4; read-out: TGI): > 100 µM | GI50 (OVCAR-4; read-out: pGI50 (converted)): 21.4 µM | CC50 (OVCAR-4; [6]): 100 µM | TGI (OVCAR-4; read-out: pTGI (converted)): 100 µM | GI50 (MKN-28; read-out: GI50): 31 µM | CC50 (MKN-28; [5]): > 100 µM | TGI (MKN-28; read-out: TGI): > 100 µM | GI50 (MKN-28; read-out: pGI50 (converted)): 30.9 µM | CC50 (MKN-28; read-out: pLC50 (converted)): > 100 µM | TGI (MKN-28; read-out: pTGI (converted)): 100 µM | GI50 (MKN-74; read-out: GI50): 30 µM | CC50 (MKN-74; [5]): > 100 µM | TGI (MKN-74; read-out: TGI): > 100 µM | GI50 (MKN-74; read-out: pGI50 (converted)): 30.2 µM | CC50 (MKN-74; [6]): 100 µM | TGI (MKN-74; read-out: pTGI (converted)): 100 µM
